From ChEMBL document CHEMBL3871288, “Marine sponge alkaloids as a source of anti-bacterial adjuvants” (Bioorg Med Chem Lett, 2016)

Assays:
Acinetobacter baumannii [1] = assay: Antibiofilm activity against Acinetobacter baumannii ATCC 19606 after 24 hrs by crystal violet staining based assay; format: functional; settings: ATCC 19606, 24 h
Staphylococcus aureus [2] = assay: Antibiofilm activity against methicillin-resistant Staphylococcus aureus BAA-1685 after 24 hrs by crystal violet staining based assay; format: functional; settings: BAA-1685, 24 h
Acinetobacter baumannii [3] = assay: Antibiofilm activity against Acinetobacter baumannii ATCC 19606 at 50 uM after 24 hrs by crystal violet staining based assay relative to control; format: functional; settings: ATCC 19606, 24 h
Acinetobacter baumannii [4] = assay: Potentiation of meropenem-induced antibacterial activity against Acinetobacter baumannii AB5075 assessed as meropenem MIC at 10 uM measured after 16 to 18 hrs by serial dilution assay (reference value: 32 ug/ml); format: functional
Staphylococcus aureus [5] = assay: Potentiation of oxacillin-induced antibacterial activity against methicillin-resistant Staphylococcus aureus BAA-1556 assessed as oxacillin MIC at 10 uM measured after 16 to 18 hrs by serial dilution assay (reference value: 32 ug/ml); format: functional
Staphylococcus aureus [6] = assay: Potentiation of oxacillin-induced antibacterial activity against methicillin-resistant Staphylococcus aureus BAA-1556 assessed as oxacillin MIC at 5 uM measured after 16 to 18 hrs by serial dilution assay (reference value: 32 ug/ml); format: functional
Acinetobacter baumannii [7] = assay: Antibiofilm activity against Acinetobacter baumannii ATCC 19606 at 100 uM after 24 hrs by crystal violet staining based assay relative to control; format: functional; settings: ATCC 19606, 24 h
Staphylococcus aureus [8] = assay: Potentiation of oxacillin-induced antibacterial activity against methicillin-resistant Staphylococcus aureus BAA-1556 assessed as oxacillin MIC at 50 uM measured after 16 to 18 hrs by serial dilution assay (reference value: 32 ug/ml); format: functional
Staphylococcus aureus [9] = assay: Potentiation of oxacillin-induced antibacterial activity against methicillin-resistant Staphylococcus aureus BAA-1556 assessed as oxacillin MIC at 40 uM measured after 16 to 18 hrs by serial dilution assay (reference value: 32 ug/ml); format: functional
Staphylococcus aureus [10] = assay: Potentiation of oxacillin-induced antibacterial activity against methicillin-resistant Staphylococcus aureus BAA-1556 assessed as oxacillin MIC at 25 uM measured after 16 to 18 hrs by serial dilution assay (reference value: 32 ug/ml); format: functional
Staphylococcus aureus [11] = assay: Potentiation of oxacillin-induced antibacterial activity against methicillin-resistant Staphylococcus aureus harboring vraR mutant assessed as oxacillin MIC at 25 uM measured after 16 to 18 hrs by serial dilution assay; format: functional
Staphylococcus aureus [12] = assay: Potentiation of vancomycin-induced antibacterial activity against vancomycin intermediate Staphylococcus aureus ATCC 700699 assessed as vancomycin MIC at 50 uM measured after 16 to 18 hrs by serial dilution assay (reference value: 8 ug/ml); format: functional; settings: Mu50
Staphylococcus aureus [13] = assay: Potentiation of vancomycin-induced antibacterial activity against vancomycin intermediate Staphylococcus aureus ATCC 700699 assessed as vancomycin MIC at 25 uM measured after 16 to 18 hrs by serial dilution assay (reference value: 8 ug/ml); format: functional; settings: Mu50
Method in brief: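 Vancomycin MIC was measured against vancomycin-intermediate S. aureus ATCC 700699 with the alkaloid co-dosed at a fixed concentration. Levels used across the series were 25 and 50 µM.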

Pseudomonas aeruginosa = assay: Antibiofilm activity against Pseudomonas aeruginosa PA14 after 24 hrs by crystal violet staining based assay; format: functional; settings: PA14, 24 h
Staphylococcus aureus [14] = assay: Ratio of oxacillin MIC for methicillin-resistant Staphylococcus aureus BAA-1556 in presence of test compound to oxacillin MIC for methicillin-resistant Staphylococcus aureus harboring vraR mutant in presence of test compound; format: functional
Staphylococcus aureus [15] = assay: Potentiation of oxacillin-induced antibacterial activity against methicillin-resistant Staphylococcus aureus NE481 assessed as oxacillin MIC at 25 uM measured after 16 to 18 hrs by serial dilution assay (reference value: 1 ug/ml)

With `Nc1ncc([C@@H]2[C@@H](CNC(=O)c3cc(Br)c[nH]3)[C@H](CNC(=O)c3cc(Br)c[nH]3)[C@H]2c2cnc(N)[nH]2)[nH]1` the IC50 (Acinetobacter baumannii [1]) was 30.5 µM and the IC50 (Staphylococcus aureus [2]) was 37.6 µM.

`Nc1ncc([C@@H]2[C@@H](CNC(=O)c3cc(Br)c(Br)[nH]3)[C@H](CNC(=O)c3cc(Br)c(Br)[nH]3)[C@H]2c2cnc(N)[nH]2)[nH]1` was tested, and the IC50 (Acinetobacter baumannii [1]) was over 50 µM, the inhibition at 50 µM (Acinetobacter baumannii [3]) was 48% and the IC50 (Staphylococcus aureus [2]) was 15.3 µM. It also gave an MIC (Acinetobacter baumannii [4]) of 8 µg/mL, an MIC (Staphylococcus aureus [5]) of 2 µg/mL and an MIC (Staphylococcus aureus [6]) of 8 µg/mL.

Compound `Nc1nc([C@@H]2c3[nH]c(N)nc3C[C@H](CNC(=O)c3cc(Br)c[nH]3)[C@H]2CNC(=O)c2cc(Br)c(Br)[nH]2)c[nH]1` [BROMOAGELIFERIN] has an IC50 (Acinetobacter baumannii [1]) of 28.3 µM, an IC50 (Staphylococcus aureus [2]) of 10.6 µM and an MIC (Acinetobacter baumannii [4]) of 8 µg/mL. For the same compound, the MIC (Staphylococcus aureus [5]) was 2 µg/mL and the MIC (Staphylococcus aureus [6]) was 16 µg/mL.

For `Nc1ncc(/C=C/CNC(=O)c2cc(Br)c(Br)[nH]2)[nH]1` [OROIDIN], the IC50 (Acinetobacter baumannii [1]) was over 100 µM, the inhibition at 100 µM (Acinetobacter baumannii [7]) was 29% and the IC50 (Staphylococcus aureus [2]) was 77.3 µM. The MIC (Staphylococcus aureus [8]) was 0.5 µg/mL, the MIC (Staphylococcus aureus [9]) was 2 µg/mL and the MIC (Staphylococcus aureus [10]) was 8 µg/mL. It also gave an MIC (Staphylococcus aureus [11]) of 2 µg/mL, an MIC (Staphylococcus aureus [12]) of 2 µg/mL and an MIC (Staphylococcus aureus [13]) of 4 µg/mL. It also gave an IC50 (Pseudomonas aeruginosa) of 166 µM, a Ratio (Staphylococcus aureus [14]) of 4 and an MIC (Staphylococcus aureus [15]) of 0.5 µg/mL.
